Phagocyt inh = macrophage phagocytosis inhibition; J774A.1 macrophage IgG-bead phagocytosis, imaging; inhibition, % at 5 µM; hit rate 0.07% among 110,000; AID 1029;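 active = inhibition above the mean of the plate negative controls plus 5 SD, cut at about 13% in these data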;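 note: phagocytic index as fraction of beads internalized from green versus red external bead signal; plate controls were DMSO negative control for no effect and cytochalasin-D positive control for full effect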
Measles CPE = protection of cells from measles virus; Measles virus-infected cells, CPE protection, absorbance; protection (pct of control), % at 4 µM; hit rate 1.5% among 140,000; AID 841; in the data active = protection mostly above about 24%, no sharp cut-off; inactive = mostly below about 26%
DAT uptake mod = human DAT dopamine uptake with cocaine, either direction. Q01959. LLC-PK1 hDAT cells, [14C]-dopamine uptake with cocaine IC80; actives deviate in either direction. B-score at 10 µM. hit rate 1.3% among 110,000. AID 449768;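 active = Z score or B-score, a plate-position-corrected score, falls beyond the plate's 99.7% confidence bounds, in either direction; inactive = both scores lie inside the 99.7% bounds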;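 note: scored against the spread of the other compound wells on the same plate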
PTK2B oligo ant = antagonists of human Pyk2 oligomerization; Q293 cells, Pyk2 FERM NanoBiT luminescence; stronger effect = lower value; z-score (the deposit names both 25 µM and 10 µM); hit rate 0.83% among 99,000; AID 1347419; Q14289;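 active = Z-score of -3 or lower, scaled per plate to the spread of control and sample wells; inactive = z-score above -3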;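 note: negative z-score means lost luminescence so less FERM oligomerization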
HIV Rev-RRE inh = HIV Rev-RRE protein-RNA interaction inhibition; P05866; Rev peptide-RRE RNA binding, FRET; inhibition, % at 8 µM; hit rate 0.79% among 97,000; AID 704;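 active = inhibition above the screen-wide mean plus 3 SD, cut at about 35% in these data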;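 note: 0% = median DMSO wells and 100% = median Neomycin B control wells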
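Test system: Cy5-tagged RRE RNA duplex with fluorescein-tagged Rev peptide; Probe or stimulus: labelled Rev peptide; Schedule: 5 min preincubation and 15 min binding, 25 °C; Signal: FRET fluorescence readout; Evaluation: % inhibition from 671/540 nm acceptor-to-donor ratio, scaled between controls; Control set: DMSO and neomycin B.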
Cav3 T inh = human Cav3.2 channel inhibition, primary screen | B-score at 10 µM | Cav3.2-expressing cells, Fluo-4 calcium fluorescence FDSS; stronger effect = lower value | O95180 | hit rate 4% among 100,000;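 active = single-dose well whose peak fluorescence ratio is a statistical outlier from its plate by either plate-standardised score or position-corrected B-score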
An asterisk follows results filed as active; / = no result shown. Compounds with a hit are over-represented: about 5.9% of the library has one in this group of screens.

SMILES	Phagocyt inh	Measles CPE	DAT uptake mod	PTK2B oligo ant	HIV Rev-RRE inh	Cav3 T inh
CCCC(=O)OC1CC(C)N(C(=O)c2ccccc2)c2ccc(C)cc21 (stereo not given)	/	21	1.6	-0.94	5	-4.4*
O=C(C1CC1)N1CCN=C1SCc1ccccc1	0	41*	0.68	/	/	0.58
COc1cccc(CN(Cc2ccco2)C(c2ccc(F)cc2)c2nnnn2C(C)(C)C)c1 (stereo not given)	0	12	0.82	-0.71	9	-1.8
O=C(c1cc2nc(-c3cccs3)cc(C(F)(F)F)n2n1)N1CCCc2ccccc21	1	15	0.97	-2.4	-2	-4.8*
CCc1ccc(NC(=O)c2ccc(C3SCC(=O)N3CCc3ccccc3)cc2)cc1 (stereo not given)	0	47	/	-0.21	4	/
O=C(C1CC(c2cccc(Br)c2)=NO1)N1CCc2ccccc2C1 (stereo not given)	/	1	0.0083	-0.48	6	-4.4*
COc1ccc2cc(/C=C/C(=O)c3ccco3)c(Cl)nc2c1	0	21	/	/	15	/
Cc1cccc(Nc2ccccc2C(=O)OCC(=O)N(C)C2CCS(=O)(=O)C2)c1C (stereo not given)	/	19	0.14	0.7	8	-3.4*
Cn1c2ccccc2c2c(C(=O)NCc3ccco3)cn(C3CCCCC3)c(=O)c21	/	42*	-0.17	0.82	8	-1.5
Cc1cc(N2CCC(C(N)=O)CC2)nc(-c2ccccc2)n1	-1	1	0.09	0.48	4	1.2
COc1ccc(OCCSc2nnc(CC(=O)Nc3cccc(Cl)c3Cl)n2C)cc1	/	10	0.57	1.5	8	-4*
CCN(Cc1ccccc1)S(=O)(=O)c1ccc(C(=O)Nc2nnc(C3CC3)o2)cc1	0	4	1.2	/	/	-5.6*
COc1ccc(-n2c(SCC(=O)Nc3nccs3)nnc2-c2ccoc2C)cc1	-1	24	-0.14	1.9	-6	-1.5
COc1cc2c(cc1NC(=O)COc1ccc3ccccc3c1)oc1ccccc12	0	10	-7.8*	-0.17	5	-2.4
Cc1[nH]n(-c2ccccc2)c(=O)c1/C=N/c1ccccn1	/	27	0.26	0.17	2	/
Cc1ccc(CN(Cc2cc3cc4c(cc3[nH]c2=O)OCCO4)Cc2nnnn2Cc2ccco2)cc1	-2	6	-0.64	1.8	24	-3.2
CC(C)=C1C2CCC1C1C(=O)N(NC(=O)COc3ccc(Cl)c(C)c3)C(=O)C21 (stereo not given)	-1	26	-0.6	0.41	13	-5.3*
COc1ccc(O)c(-c2cc(-c3cccc(Br)c3)n[nH]2)c1	1	7	/	0.44	13	/
C=CCC(CC=C)(NC(=O)c1cccc(C)c1)c1ccccc1	3	15	/	/	/	/
CN(C(=O)COC(=O)CCc1c[nH]c2ccccc12)C(c1ccccc1)c1ccccc1	-4	9	/	/	/	/
O=C(CSCc1ccc(F)cc1)Nc1nc2c(s1)CCCC2	-4	9	-0.32	0.11	6	-6.6*
O=[N+]([O-])c1cc(S(=O)(=O)Nc2ccccc2)ccc1-n1nnc2ccccc21	-2	27	-0.96	-0.67	3	-6.3*
O=c1c2ccccc2c(C=NC2CCS(=O)(=O)C2)c(O)n1-c1ccccc1 (stereo not given)	1	22	-0.45	0.34	-3	-0.38
Cc1c(Br)c([N+](=O)[O-])nn1C(C)C(=O)N1CCCc2ccccc21 (stereo not given)	-2	16	-8.2*	-2.1	10	-2.5
COCc1cc(Sc2cccc(Cl)c2Cl)nc(-c2ccccc2)n1	-1	15	-0.1	0.74	16	-1
SMILES	Phagocyt inh	Measles CPE	DAT uptake mod	PTK2B oligo ant	HIV Rev-RRE inh	Cav3 T inh
O=C(CSCc1cnn(-c2ccccc2)c1-n1cccc1)NCc1ccc2c(c1)OCO2	/	14	0.87	0.38	10	-7.7*
CCN(CC)c1cccc(OC2=NS(=O)(=O)c3ccccc32)c1	2	4	0.68	-0.45	10	0.85
CCCCCCNS(=O)(=O)c1ccc(Cl)s1	0	4	-0.77	-1.6	19	-6.4*
Cc1ccccc1-n1c(SCc2c(C)noc2C)nnc1-c1ccncc1	2	23	0.94	0.09	7	-0.033
Clc1cccc(OCCN2CCN(CCOc3cccc(Cl)c3)CC2)c1	-9	9	/	/	/	/
O=C(N/N=C/c1ccc(N2CCCCC2)o1)c1ccccc1	2	16	/	/	/	/
CCSc1nc(N2CCOCC2)c2c(c1C#N)CCCC2	-1	6	0.53	-2.3	16	-2.1
CCCCN(C)CCCNC(=O)CCn1nc(-c2ccccc2)ccc1=O	-3	9	/	/	0	/
CC(=O)Nc1ccc(Nc2c3c4c(cccc4n(C)c2=O)C(=O)c2ccccc2-3)cc1	-1	4	/	-2.2	/	/
C[C@@]12CCC=C[C@H]1[C@H](c1ccc(F)c(/C=C/c3ccccc3)c1)N(Cc1ccccc1)C2=O	/	/	0.0093	/	/	-0.2
Cc1cc(C)n2cc(CSc3nc4cc(Cl)ccc4o3)nc2n1	0	12	4*	-0.34	2	-0.55
Cc1cc(C)nc(NN2C(=O)/C(=C/c3ccc(O)cc3)SC2=S)n1	/	11	-0.34	-3.5*	58*	-3
CCn1c(=O)c(C(=O)Nn2c(C)nc3ccccc3c2=O)c(O)c2ccccc21	0	12	0.06	-1.2	/	-6.1*
O=C(Oc1cccc(NC(=O)c2ccco2)c1)c1cccc(S(=O)(=O)N2CCCCC2)c1	0	6	-7.9*	0.43	14	-1.5
Cc1ccc([N+](=O)[O-])cc1N=C(c1cccc(Br)c1)N1CCOCC1	2	8	-0.053	0.05	10	-4.1*
CCOc1ccc(NCc2nnc(SCc3ccc(Cl)cc3)n2-c2ccccc2)cc1	-9	6	/	/	/	/
O=C(/C=C/c1cccs1)NC(=S)NNC(=O)Cc1cccs1	/	1	-1.8	-0.09	0	-4.2*
CCCCN1C(=O)Nc2ccccc2S1(=O)=O	-1	20	/	/	/	/
COc1ccc(C(=O)NNC(=S)NC(=O)c2ccco2)cc1	/	3	1.1	2.4	1	-5.5*
Cc1ccc(NC2=C/C(=N\S(=O)(=O)c3cccs3)c3ccccc3C2=O)c(C)c1	/	4	-0.33	-3.7*	4	-2.6
CCCCCNS(=O)(=O)c1cc(C)ccc1OC	0	1	/	/	/	/
c1csc(-c2csc3nc(CN4CCOCC4)nc(NCc4ccc5c(c4)OCO5)c23)c1	-2	38	/	-2.6	1	-7.6*
CCCCOc1ccc(/C=C/C(=O)Nc2ccc([N+](=O)[O-])cc2C)cc1	-1	10	/	/	/	/
CCCCC(=O)Nc1ccc(Br)cc1C(=O)O	-1	55*	0.72	-0.4	9	-0.021
CC(C)N=C(NC#N)SCc1ccccc1F	-1	9	-8.5*	-0.43	7	0.23
COc1ccc(OC)c(/C=C(\NC(=O)c2ccccc2)C(=O)N/N=C/c2ccc(C)s2)c1	0	35*	0.026	-2.2	7	-0.48
Cc1ccsc1C=Nc1ccc(O)cc1	-2	7	0.012	-1.7	3	0.55
